Results from ChEMBL document CHEMBL4715779, “In vivo effective dibenzo[b,d]furan-1-yl-thiazoles as novel PDE-4 inhibitors” (Bioorg Med Chem, 2016).

How the values were obtained:
[1] = target: T1, 3',5'-cyclic-AMP phosphodiesterase 4B (Homo sapiens, UniProt Q07343); assay: Inhibition of human PDE4B using [3H]cAMP as substrate at 100 nM incubated for 5 mins followed by substrate addition and measured after 10 mins by scintillation proximity assay relative to control; conditions: time 15.0 min
Summary of the method: (§1)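 Purified human PDE-4B2 in 50 mM Tris pH 7.4, 8.3 mM Mg2+, 1% DMSO final, enzyme converting 10–20% of substrate; 5 min pre-incubation at 37 °C, then 0.5 µM cAMP with ~50,000 cpm [3H]-cAMP for 10 min; stopped with yttrium silicate SPA beads containing 18 mM ZnSO4, read after >30 min settling. Background = no enzyme; IC50 from 8–10-point 4-parameter fit.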

PBMC [2] = assay: Inhibition of PDE-4 in human PBMC assessed as LPS-induced TNFalpha production at 100 nM incubated for 15 mins followed by LPS stimulation and measured after 18 hrs by ELISA relative to control; conditions: time 1095.0 min
Summary of the method: (§2)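 PBMC isolated from healthy volunteers' blood in cell preparation tubes, suspended in RPMI; 0.5 million cells/well pre-incubated with compound 15 min at 37 °C, then stimulated with E. coli LPS (B4) 1 µg/mL for 18 h at 37 °C, 5% CO2; medium TNF-α measured by ELISA.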

PBMC [3] = assay: Inhibition of PDE-4 in human PBMC assessed as LPS-induced TNFalpha production at 1000 nM incubated for 15 mins followed by LPS stimulation and measured after 18 hrs by ELISA relative to control; conditions: time 1095.0 min; summary of the method: as §2
[4] = target: T1, 3',5'-cyclic-AMP phosphodiesterase 4B; assay: Inhibition of human PDE4B using [3H]CAMP as substrate at 1000 nM incubated for 5 mins followed by substrate addition and measured after 10 mins by scintillation proximity assay relative to control; conditions: time 15.0 min; summary of the method: as §1
[5] = Inhibition of PDE-4 in human PBMC assessed as LPS-induced TNFalpha production incubated for 15 mins followed by LPS stimulation and measured after 18 hrs by ELISA relative to control; summary of the method: as §2
Rattus norvegicus [6] = assay: Antiinflammatory activity in Sprague-Dawley rat model of LPS-induced COPD and asthma assessed as reduction in neutrophil influx in BALF at 10 mg/kg, po administered 30 mins before LPS stimulation and measured after 6 hrs relative to control; type: functional; conditions: time 6.5 hrs
Rattus norvegicus [7] = assay: Antiinflammatory activity in Sprague-Dawley rat model of LPS-induced COPD and asthma assessed as reduction in total cell count in BALF at 10 mg/kg, po administered 30 mins before LPS stimulation and measured after 6 hrs relative to control; type: functional; conditions: time 6.5 hrs
Mus musculus [8] = assay: Antiinflammatory activity in Swiss albino mouse model of LPS-induced sepsis assessed as reduction in TNFalpha production at 3 mg/kg, po administered 30 mins before LPS stimulation and measured after 90 min by ELISA relative to control; type: functional; conditions: 2 h, time 120 min
Summary of the method: (§3)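 Female Swiss albino mice fasted 20 h with water, dosed orally in 0.5% Tween 80/0.25% CMC sodium; vehicle-only controls. 500 µg E. coli LPS (B4) in PBS i.p. 30 min later; retro-orbital bleed 90 min post-LPS, blood held overnight at 4 °C, serum TNF-α by mouse ELISA; % inhibition.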

[9] = target: T1, 3',5'-cyclic-AMP phosphodiesterase 4B; assay: Inhibition of human PDE4B using [3H]cAMP as substrate incubated for 5 mins followed by substrate addition and measured after 10 mins by scintillation proximity assay; summary of the method: as §1
Rattus norvegicus [10] = assay: Antiinflammatory activity in Sprague-Dawley rat model of LPS-induced COPD and asthma assessed as reduction in neutrophil influx in BALF at 5 mg/kg, po administered 30 mins before LPS stimulation and measured after 6 hrs relative to control; type: functional; conditions: time 6.5 hrs
Mus musculus [11] = assay: Antiinflammatory activity in Swiss albino mouse model of LPS-induced sepsis assessed as reduction in TNFalpha production at 10 mg/kg, po administered 30 mins before LPS stimulation and measured after 90 min by ELISA relative to control; type: functional; conditions: 2 h, time 120 min; summary of the method: as §3
Mus musculus [12] = assay: Antiinflammatory activity in Swiss albino mouse model of LPS-induced sepsis assessed as reduction in TNFalpha production at 1 mg/kg, po administered 30 mins before LPS stimulation and measured after 90 min by ELISA relative to control; type: functional; conditions: 2 h, time 120 min; summary of the method: as §3

T1 sequence (Q07343 whole entry): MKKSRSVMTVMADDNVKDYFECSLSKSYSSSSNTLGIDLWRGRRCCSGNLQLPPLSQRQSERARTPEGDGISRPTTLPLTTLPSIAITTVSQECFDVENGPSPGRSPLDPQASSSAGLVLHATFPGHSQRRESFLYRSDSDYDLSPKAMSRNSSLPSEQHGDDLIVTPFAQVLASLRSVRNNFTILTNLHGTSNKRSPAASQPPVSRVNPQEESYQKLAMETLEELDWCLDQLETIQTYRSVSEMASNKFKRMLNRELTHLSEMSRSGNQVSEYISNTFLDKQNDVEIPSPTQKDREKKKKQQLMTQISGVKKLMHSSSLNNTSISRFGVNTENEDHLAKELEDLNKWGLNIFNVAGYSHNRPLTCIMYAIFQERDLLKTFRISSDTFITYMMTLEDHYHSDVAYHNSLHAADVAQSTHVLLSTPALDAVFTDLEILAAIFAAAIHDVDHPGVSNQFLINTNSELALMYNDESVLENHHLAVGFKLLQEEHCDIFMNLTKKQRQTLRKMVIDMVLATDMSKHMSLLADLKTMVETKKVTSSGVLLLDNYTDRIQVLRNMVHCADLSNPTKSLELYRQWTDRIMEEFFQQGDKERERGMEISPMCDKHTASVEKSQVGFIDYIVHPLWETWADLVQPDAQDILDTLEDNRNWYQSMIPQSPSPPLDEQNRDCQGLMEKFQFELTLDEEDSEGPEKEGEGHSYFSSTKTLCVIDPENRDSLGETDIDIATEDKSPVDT

## Cc1sc(-c2ccc(OC(F)F)c3oc4ccc(NS(C)(=O)=O)cc4c23)nc1C(=O)O
[1]
  inhibition: 62.6%

## O=C(c1csc(-c2ccc(OC(F)F)c3oc4ccc(C(F)(F)F)cc4c23)n1)N1CCC(O)CC1
PBMC [2]
  inhibition: 14%
[1]
  inhibition: 27.4%

## COc1ccc(-c2nc(C(=O)NC3CCCC3)c(C)s2)c2c1oc1ccccc12
PBMC [2]
  inhibition: 21.9%
PBMC [3]
  inhibition: 39.1%
[1]
  inhibition: 1.6%

## COc1ccc(-c2nc(C(=O)Nc3ccc(Cl)cc3)cs2)c2c1oc1ccccc12
[4]
  inhibition: 5.2%
PBMC [2]
  inhibition: 2.98%
PBMC [3]
  inhibition: 15.8%
[1]
  inhibition: 1.2%

## CS(=O)(=O)Nc1ccc2oc3c(OC(F)F)ccc(-c4nc(C(=O)Nc5c(Cl)cncc5Cl)cs4)c3c2c1
PBMC [2]
  inhibition: 25.1%
[1]
  inhibition: 43.4%

## COc1ccc(-c2nc(C(=O)Nc3c(Cl)cncc3Cl)c(C)s2)c2c1oc1ccccc12
PBMC [2]
  inhibition: 0.9%
PBMC [3]
  inhibition: 9.9%
[1]
  inhibition: 11.1%

## O=C(Nc1c(Cl)cncc1Cl)c1ccc(OC(F)F)c(OCC2CC2)c1 [ROFLUMILAST]
[5]
  IC50: 4.3 nM
Rattus norvegicus [6]
  inhibition in vivo at 10 mg/kg: 73.2%
Rattus norvegicus [7]
  inhibition in vivo at 10 mg/kg: 73.2%
Mus musculus [8]
  inhibition in vivo at 3 mg/kg: 59.2%

## O=C(Nc1c(Cl)cncc1Cl)c1csc(-c2ccc(OC(F)F)c3oc4ccccc4c23)n1
[5]
  IC50: 2210 nM
[4]
  inhibition: 88.6%
PBMC [2]
  inhibition: 14.5%
PBMC [3]
  inhibition: 28.3%
[1]
  inhibition: 42.3%
[9]
  IC50: 127 nM

## COc1ccc(-c2nc(CC(=O)Nc3c(Cl)cncc3Cl)cs2)c2c1oc1ccccc12
[4]
  inhibition: 87.8%
[1]
  inhibition: 32.7%

## COc1ccc(-c2csc(-c3ccc(OC)c4oc5ccccc5c34)n2)cc1
[4]
  inhibition: 41.5%
[1]
  inhibition: 19.4%

## CCOC(=O)c1cccc(-c2csc(-c3ccc(OC)c4oc5ccccc5c34)n2)n1
[4]
  inhibition: 15.6%
[1]
  inhibition: 5.8%

## Cc1sc(-c2ccc(OC(F)F)c3oc4ccc(NS(C)(=O)=O)cc4c23)nc1C(=O)NC1CCC(O)CC1 (configuration not stated)
[5]
  IC50: 54.4 nM
Rattus norvegicus [6]
  inhibition in vivo at 10 mg/kg: 19.3%
PBMC [2]
  inhibition: 61.8%
PBMC [3]
  inhibition: 92.8%
[1]
  inhibition: 67.6%
[9]
  IC50: 24.7 nM

## COc1ccc(-c2nc(C(N)=O)cs2)c2c1oc1ccccc12
[5]
  IC50: 386 nM
[4]
  inhibition: 43.8%
PBMC [2]
  inhibition: 35.5%
PBMC [3]
  inhibition: 69.8%
[1]
  inhibition: 15.4%

## O=C(NCC(F)(F)F)c1csc(-c2ccc(OC(F)F)c3oc4ccccc4c23)n1
PBMC [2]
  inhibition: 26.7%
PBMC [3]
  inhibition: 31.9%

## CC(=O)Nc1ccc2oc3c(OC(F)F)ccc(-c4nc(C(=O)O)cs4)c3c2c1
PBMC [2]
  inhibition: 15.5%
[1]
  inhibition: 56.5%

## CCNC(=O)c1nc(-c2ccc(OC)c3oc4ccccc4c23)sc1C
PBMC [2]
  inhibition: 9.9%
PBMC [3]
  inhibition: 23.8%
[1]
  inhibition: 24.6%

## CC(=O)Nc1ccc2oc3c(OC(F)F)ccc(-c4nc(C(=O)NC5CCC(O)CC5)cs4)c3c2c1 (configuration not stated)
[5]
  IC50: 39.6 nM
Rattus norvegicus [6]
  inhibition in vivo at 10 mg/kg: 51.2%
Rattus norvegicus [10]
  inhibition in vivo at 5 mg/kg: 35.7%
PBMC [2]
  inhibition: 83.4%
PBMC [3]
  inhibition: 91.9%
[1]
  inhibition: 69%
[9]
  IC50: 40.4 nM

## O=C(NC1CCC(O)CC1)c1csc(-c2ccc(OC(F)F)c3oc4ccc(C(F)(F)F)cc4c23)n1 (configuration not stated)
PBMC [2]
  inhibition: 17.2%
[1]
  inhibition: 51.5%

## COc1ccc(-c2nc(C(=O)N3CCN(c4ncccn4)CC3)cs2)c2c1oc1ccccc12
[4]
  inhibition: 59.3%
[1]
  inhibition: 25.8%

## COc1ccc(-c2nc(C(=O)NC3CCC(O)CC3)c(C)s2)c2c1oc1ccccc12 (configuration not stated)
[5]
  IC50: 27.7 nM
PBMC [2]
  inhibition: 82.7%
PBMC [3]
  inhibition: 103%
[1]
  inhibition: 62.6%
[9]
  IC50: 43.8 nM

## COc1ccc(-c2nc(C(=O)N3CCN(c4ccccn4)CC3)cs2)c2c1oc1ccccc12
[4]
  inhibition: 52.9%
[1]
  inhibition: 21.9%

## CCOC(=O)c1csc(-c2ccc(OC)c3oc4ccccc4c23)n1
[4]
  inhibition: 24.4%
[1]
  inhibition: 17.6%

## CS(=O)(=O)Nc1ccc2oc3c(OC(F)F)ccc(-c4nc(C(=O)NC5CCC(O)CC5)cs4)c3c2c1 (configuration not stated)
[5]
  IC50: 18.4 nM
PBMC [2]
  inhibition: 78.6%
PBMC [3]
  inhibition: 97.8%
[1]
  inhibition: 67%
[9]
  IC50: 31.4 nM

## CCOc1cc([C@@H](CS(C)(=O)=O)N2C(=O)c3cccc(NC(C)=O)c3C2=O)ccc1OC
[5]
  IC50: 77 nM

## COc1ccc(-c2nc(C(=O)Nc3ccccc3)cs2)c2c1oc1ccccc12
[4]
  inhibition: 7.4%
[1]
  inhibition: 2.4%

## COc1ccc(-c2nc(-c3cccc(C(=O)O)n3)cs2)c2c1oc1ccccc12
[4]
  inhibition: 26.4%
[1]
  inhibition: 18.2%

## COc1ccc(-c2nc(CCC(=O)Nc3c(Cl)cncc3Cl)cs2)c2c1oc1ccccc12
[4]
  inhibition: 38.5%
[1]
  inhibition: 8.9%

## CS(=O)(=O)Nc1ccc2oc3c(OC(F)F)ccc(C(=O)Nc4c(Cl)cncc4Cl)c3c2c1 [OGLEMILAST]
Mus musculus [11]
  inhibition in vivo at 10 mg/kg: 72.5%
Mus musculus [12]
  inhibition in vivo at 1 mg/kg: 53.9%

## CONC(=O)c1csc(-c2ccc(OC(F)F)c3oc4ccccc4c23)n1
Mus musculus [11]
  inhibition in vivo at 10 mg/kg: 40.7%
PBMC [2]
  inhibition: 8.5%
[1]
  inhibition: 35.7%

## O=C(O)c1csc(-c2ccc(OC(F)F)c3oc4ccc(C(F)(F)F)cc4c23)n1
PBMC [2]
  inhibition: 4.2%
[1]
  inhibition: 59.3%

## COc1ccc(-c2nc(C(=O)Nc3c(Cl)cncc3Cl)cs2)c2c1oc1ccccc12
[5]
  IC50: 1750 nM
Mus musculus [11]
  inhibition in vivo at 10 mg/kg: 37.8%
[4]
  inhibition: 92%
PBMC [3]
  inhibition: 34.2%
[1]
  inhibition: 70.3%
[9]
  IC50: 48.4 nM

## COc1ccc(-c2nc(-c3ccc(C#N)cc3)cs2)c2c1oc1ccccc12
[4]
  inhibition: 15.8%
[1]
  inhibition: 5.2%

## COc1ccc(-c2nc(C(=O)NC3CCC(O)CC3)cs2)c2c1oc1ccccc12 (configuration not stated)
[5]
  IC50: 37.7 nM
Mus musculus [11]
  inhibition in vivo at 10 mg/kg: 46.7%
PBMC [2]
  inhibition: 63.2%
[1]
  inhibition: 71.8%
[9]
  IC50: 49.5 nM

## COc1ccc(-c2nc(C(=O)NN3CCOCC3)cs2)c2c1oc1ccccc12
PBMC [3]
  inhibition: 22%
[1]
  inhibition: 39.6%

## CONC(=O)c1nc(-c2ccc(OC(F)F)c3oc4ccc(NS(C)(=O)=O)cc4c23)sc1C
PBMC [2]
  inhibition: 35.4%
[1]
  inhibition: 81.2%

## COc1ccc(-c2nc(C(=O)O)cs2)c2c1oc1ccccc12
[4]
  inhibition: 80.4%
[1]
  inhibition: 36%
